Measured values: ChEMBL document CHEMBL4513216, “Probing the Open Global Health Chemical Diversity Library for Multistage-Active Starting Points for Next-Generation Antimalarials” (ACS Infect Dis, 2020)

Experiment: Toxicity liver stage against HepG2, at 10uM
Assay type: cell-based
Design: test concentration 10 uM, cell line HepG2-A16-CD81EGFP
Conditions: human, HepG2-A16-CD81EGFP cells; read-out: INHIBITION
How it was run: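 Uninfected HepG2-A16-CD81EGFP cells, 3 × 10^3 per well, 1536-well, plated on prespotted compound at 10 μM final, parasite-free screening media added to match infected plates; puromycin 10 μM positive, DMSO 0.5% negative; run in parallel with 48 h PbLuc assay at 37 °C, 5% CO2; viability by CellTiter-Glo luminescence, normalized to controls.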
Work on `COC(=O)c1ccccc1NC(=O)c1c(C)cn(C)c1CC(=O)O` yielded a cytotoxicity at 10 µM of -6.14%. Compound `CCc1c(C)sc2nc3n(CC(N)=O)nc(SC)n3c(=O)c12` has a cytotoxicity at 10 µM of -0.817%. For `Cc1cc(C)n(-c2ccnc(N3CCC(C(=O)N4CCCC4)CC3)n2)n1`, the cytotoxicity at 10 µM was -9.87%. `Cc1cc2nc(SCC(=O)N3CCCC3)n(C)c(=O)c2[nH]1` showed a cytotoxicity at 10 µM of 11.1%. In the case of `CCOc1cc2c(cc1CCC(=O)O)CCC2`, the cytotoxicity at 10 µM is reported as -4.63%. With `COc1cccc(C2CC(=O)Nc3nc(N4CCCCC4)sc32)c1OC` (stereo not drawn) the cytotoxicity at 10 µM was 10.4%. In the case of `CCc1cc(=O)[nH]c2nnc(SCC(=O)OC)n12`, the cytotoxicity at 10 µM is reported as -16.6%. Compound `CCC1=N[C@@]2(CC[C@@H]3CN(C(=O)NC(C)C)C[C@@H]32)C(=O)N1C` has a cytotoxicity at 10 µM of -18%. `CCOc1ccc(N2CCCN=C2NC(=O)c2ccc(Cl)cc2)cc1` gave a cytotoxicity at 10 µM of 8.1%. Compound `O=C(O)Cn1ccc2c(Cl)cccc21` has a cytotoxicity at 10 µM of 0.308%. Compound `Oc1cc(C2CCCCN2Cc2cccs2)nc(-c2ccncc2)n1` (stereo not drawn) has a cytotoxicity at 10 µM of 7.78%. `Cc1cc(C)nc(Nc2cc(C)nc(C3CCN(C(=O)CO)C3)n2)n1` (stereo not drawn) showed a cytotoxicity at 10 µM of 5.34%. `CNC(=O)C1CN(c2ncccn2)CCN1Cc1ccccc1` (stereo not drawn) gave a cytotoxicity at 10 µM of 14.3%. For `Cc1nc(C(=O)N2CCC(c3cc(CCO)n(C)n3)C2)co1` (stereo not drawn), the cytotoxicity at 10 µM was -5.42%. `CC(C)c1nc(O)c2nnn(C[C@@H]3CCCN(Cc4cccs4)C3)c2n1` showed a cytotoxicity at 10 µM of 1.76%. `c1c[nH]c2nc(C3CCNC3)nc-2c1` (stereo not drawn) showed a cytotoxicity at 10 µM of 10.3%. For `CC(C)N(C)CC(=O)NCc1ccccc1N1CCN(C)CC1`, the cytotoxicity at 10 µM was -7.85%. Work on `CC(C)C(C(=O)N(C)C)c1cccc(Cl)c1` (stereo not drawn) yielded a cytotoxicity at 10 µM of 6.14%. `CCCS(=O)(=O)CC(=O)NC(C)c1cccc(-n2cccn2)c1` (stereo not drawn) showed a cytotoxicity at 10 µM of 6%. Compound `Cc1nnc(NCCc2coc(-c3ccc(F)cc3)n2)c(C#N)c1C` has a cytotoxicity at 10 µM of -16.3%. With `Cc1ncc(S(=O)(=O)Nc2ccnn2C(C)C)[nH]1` the cytotoxicity at 10 µM was 9.68%. `Cc1cnn(CCNCc2c(C)nn(C)c2Cl)c1` showed a cytotoxicity at 10 µM of -15.3%. In the case of `N#Cc1c(F)cccc1Nc1cnn(CC(=O)N2CCOCC2)c1`, the cytotoxicity at 10 µM is reported as 2.2%. `CCCc1noc(CN(C)Cc2ccc3c(c2)OCO3)n1` gave a cytotoxicity at 10 µM of -11.1%. `Cn1ncnc1CNC1CCc2cc(Cl)ccc21` (stereo not drawn) gave a cytotoxicity at 10 µM of 9.57%. Compound `CC(=O)Nc1cc2c(cc1C)OCO2` has a cytotoxicity at 10 µM of 10.5%. `CC(C)(C)OC(=O)N1CCN(S(C)(=O)=O)C2(CCCCC2)C1` gave a cytotoxicity at 10 µM of 10.3%. Work on `OCc1ccc(-c2nccn2CCc2nc3c(s2)CCCC3)o1` yielded a cytotoxicity at 10 µM of 4.71%. With `CCN1CCC(N2C[C@H]3OC(=O)N(CCc4cccc(Cl)c4)[C@H]3C2)CC1` the cytotoxicity at 10 µM was -5.4%. With `Cc1ccc(C)c2c(=O)cc(CN3CC[C@@H](N)[C@H](O)C3)[nH]c12` the cytotoxicity at 10 µM was 8.24%. Compound `CSCCN1CCN(c2nc(N)ncc2C)CC1` has a cytotoxicity at 10 µM of 1.54%. `COCCN(C)C[C@@H]1CN(C(=O)c2ccc(SC)cc2)C[C@@H]1CO` gave a cytotoxicity at 10 µM of 4.44%. In the case of `c1cncc(-c2noc(CCNc3ncnc4c3CCNCC4)n2)c1`, the cytotoxicity at 10 µM is reported as 3.38%. With `CC(=O)N1C[C@H](NC(=O)c2ccnc(N)c2)[C@@H](C(C)C)C1` the cytotoxicity at 10 µM was 8.64%. Compound `Cc1cc(C)cc(-c2cc(C3CCOC3)c(C#N)c(N)n2)c1` (stereo not drawn) has a cytotoxicity at 10 µM of 1.44%. Compound `CCCN1CCC(NN2CCN(C)CC2)CC1` has a cytotoxicity at 10 µM of -2.38%. `CC(C)CCN1CC2(CCCN(C(=O)CNC(=O)N(C)C)C2)CCC1=O` (stereo not drawn) showed a cytotoxicity at 10 µM of 9.94%. `Cc1nc2c(N(CCC(N)=O)CCc3ccccc3)ncnc2o1` showed a cytotoxicity at 10 µM of 4.6%. For `CN(Cc1cc[nH]n1)C(=O)c1cn(Cc2c(F)cccc2F)nn1`, the cytotoxicity at 10 µM was 7.29%. For `Cc1ccc(O)c(C(=O)N2C[C@@H](C(=O)O)[C@H](c3ccccc3)C2)c1`, the cytotoxicity at 10 µM was 0.00559%. In the case of `CN(C)CCN(CC1CCCO1)S(=O)(=O)NCc1ccccc1` (stereo not drawn), the cytotoxicity at 10 µM is reported as 0.666%. `COc1ccc(-n2c(CO)nc3ccccc32)cc1CO` gave a cytotoxicity at 10 µM of 1.78%. Work on `COc1ccc(CN(Cc2cnn(C)c2)CC(C)C)cn1` yielded a cytotoxicity at 10 µM of -18.4%. `Cc1cc(C)n2nc(C(=O)N3CCCC4(CCOC4)C3)cc2n1` (stereo not drawn) gave a cytotoxicity at 10 µM of 7.73%. `Cc1ccc(C(C(=O)N2CC(c3ccccn3)C2)N(C)C)cc1` (stereo not drawn) showed a cytotoxicity at 10 µM of -9.82%. In the case of `CCNc1ncc(C(=O)NCCCc2ccncc2)cn1`, the cytotoxicity at 10 µM is reported as 0.562%. Work on `Cc1ccc(Oc2ncccc2CNC(=O)NC2CCCCC2)cn1` yielded a cytotoxicity at 10 µM of -3.01%. In the case of `CC(C)C(=O)N1CCN(C(=O)c2cc(C(C)C)no2)[C@H]2CS(=O)(=O)C[C@H]21`, the cytotoxicity at 10 µM is reported as -9.43%. Work on `CN1CCC(C2CCN(Cc3cccc(-n4cccn4)c3)CC2)C1` (stereo not drawn) yielded a cytotoxicity at 10 µM of -6.15%. Work on `CCC(=O)N1CCN(Cc2cc(-c3ccncc3)nn2C)CC1` yielded a cytotoxicity at 10 µM of 4.24%. In the case of `COc1cc(CNCc2ccnc(N3CCOCC3)c2)cc(OC)c1`, the cytotoxicity at 10 µM is reported as 6.1%. `CCS(=O)(=O)N(C)CCCNCc1c(C)nn(C)c1N(C)C` gave a cytotoxicity at 10 µM of -8.72%. `CC(Cn1ccnc1)NC(=O)C1(c2cccc(Cl)c2)CC1` (stereo not drawn) gave a cytotoxicity at 10 µM of -19.3%. Work on `CC(C)c1nc(CN2CCCC2c2cnn(C)c2)cs1` (stereo not drawn) yielded a cytotoxicity at 10 µM of 0.0791%. With `Cc1ccc(-c2nnc(CN3CCOC(Cn4cncn4)C3)o2)cc1` (stereo not drawn) the cytotoxicity at 10 µM was -10.2%. `CCc1nc(CN(C(C)=O)C2CCN(CCc3ccccc3)C2)no1` (stereo not drawn) gave a cytotoxicity at 10 µM of -2.18%. In the case of `CN(CCC(=O)N1CCc2sccc2C1)Cc1cnn(C)c1`, the cytotoxicity at 10 µM is reported as -18.6%. Work on `CN(CCC(=O)N1CCc2sccc2C1)Cc1cc(Br)cs1` yielded a cytotoxicity at 10 µM of -14.8%. For `Cc1noc(C)c1CC(=O)N1CCc2sccc2C1`, the cytotoxicity at 10 µM was -18.4%. `COc1ccc(C)cc1C(C)NC(=O)CCn1cncn1` (stereo not drawn) showed a cytotoxicity at 10 µM of -7.82%. For `O=C(NCCN1C(=O)c2ccccc2C1=O)c1scnc1Cl`, the cytotoxicity at 10 µM was -12.3%. Compound `Cc1ccc(C(=O)N2CCN(Cc3cccs3)CC2)n1C` has a cytotoxicity at 10 µM of -5.37%. For `Cc1cc(C)n(CC2CCCN2C(=O)c2ccc3nnc(C)n3c2)n1` (stereo not drawn), the cytotoxicity at 10 µM was -3.6%. With `COc1ccc(N2CCN(C(=O)NC(C)c3nncn3C)CC2)cc1` (stereo not drawn) the cytotoxicity at 10 µM was -7.12%. Compound `Cc1cc(NC(=O)CN2CCCC2c2noc(C3CC3)n2)n(C)n1` (stereo not drawn) has a cytotoxicity at 10 µM of -1.16%. `COc1cc(C(=O)N2CCCC(n3ccnc3)C2)cc2c1OCCO2` (stereo not drawn) showed a cytotoxicity at 10 µM of -5.28%. `CC(=O)Nc1nc(C(=O)NCc2ccc(N3CCOCC3)nc2)cs1` showed a cytotoxicity at 10 µM of -14%. Work on `COc1c(CNCc2ccnc(N3CCOCC3)c2)c(C)nn1C` yielded a cytotoxicity at 10 µM of -1.82%. Compound `O=C(CN1CCCC1c1cccs1)N1CCc2sccc2C1` (stereo not drawn) has a cytotoxicity at 10 µM of -17%. Work on `COc1ccc(CNC(=O)Nc2cccnc2N2CCCC2)cc1` yielded a cytotoxicity at 10 µM of -21.5%. Work on `COc1cc(C)nc(N2CCN(C(=O)c3cc(C)no3)CC2)n1` yielded a cytotoxicity at 10 µM of -30.4%. In the case of `O=C(c1ccc(OCC2CC2)nc1)N1CCCC(n2ccnc2)C1` (stereo not drawn), the cytotoxicity at 10 µM is reported as -9.16%. Compound `CCCNC(=O)CCC(=O)Nc1ccc(-n2cncn2)c(F)c1` has a cytotoxicity at 10 µM of 1.94%. For `Cc1cnn(CCNCc2nc(COc3ccc(F)cc3)no2)c1`, the cytotoxicity at 10 µM was -5.61%. Work on `Cc1nc(C2CCCN2CC(=O)N2CCCc3ccccc32)no1` (stereo not drawn) yielded a cytotoxicity at 10 µM of -8.7%. `O=C(NCc1ccccn1)N(Cc1ccc(F)cc1F)C1CC1` showed a cytotoxicity at 10 µM of -17.5%. In the case of `N#Cc1ccccc1N1CCCN(C(=O)CCn2cccn2)CC1`, the cytotoxicity at 10 µM is reported as -13.1%. `Cc1noc(C2CCN(Cc3cc(=O)n(C)c(=O)n3C)CC2)n1` showed a cytotoxicity at 10 µM of -2.57%. For `Cc1ccsc1CNc1cc(N2CCCC2CO)ncn1` (stereo not drawn), the cytotoxicity at 10 µM was -2.45%. Compound `Cc1nc(CN2CCCC(N(C)Cc3nnsc3Cl)C2)no1` (stereo not drawn) has a cytotoxicity at 10 µM of -4.36%. In the case of `CC(=O)Nc1ccc(Oc2cc(C)nc(C3CCNCC3)c2)cc1`, the cytotoxicity at 10 µM is reported as 2.69%. Work on `Cc1ccc(CN(Cc2c[nH]cn2)C2CC(C)(C)NC(C)(C)C2)o1` yielded a cytotoxicity at 10 µM of -0.105%. With `NCC(=O)N1CCC(c2ccnc(Nc3cc(C(F)(F)F)ccn3)n2)C1` (stereo not drawn) the cytotoxicity at 10 µM was 9.83%.
